Measured values gathered from unrelated publications.
Target: Tyrosine-protein kinase ITK/TSK (ITK, Homo sapiens, UniProt Q08881)
Residues used in one study (Q08881 1-620): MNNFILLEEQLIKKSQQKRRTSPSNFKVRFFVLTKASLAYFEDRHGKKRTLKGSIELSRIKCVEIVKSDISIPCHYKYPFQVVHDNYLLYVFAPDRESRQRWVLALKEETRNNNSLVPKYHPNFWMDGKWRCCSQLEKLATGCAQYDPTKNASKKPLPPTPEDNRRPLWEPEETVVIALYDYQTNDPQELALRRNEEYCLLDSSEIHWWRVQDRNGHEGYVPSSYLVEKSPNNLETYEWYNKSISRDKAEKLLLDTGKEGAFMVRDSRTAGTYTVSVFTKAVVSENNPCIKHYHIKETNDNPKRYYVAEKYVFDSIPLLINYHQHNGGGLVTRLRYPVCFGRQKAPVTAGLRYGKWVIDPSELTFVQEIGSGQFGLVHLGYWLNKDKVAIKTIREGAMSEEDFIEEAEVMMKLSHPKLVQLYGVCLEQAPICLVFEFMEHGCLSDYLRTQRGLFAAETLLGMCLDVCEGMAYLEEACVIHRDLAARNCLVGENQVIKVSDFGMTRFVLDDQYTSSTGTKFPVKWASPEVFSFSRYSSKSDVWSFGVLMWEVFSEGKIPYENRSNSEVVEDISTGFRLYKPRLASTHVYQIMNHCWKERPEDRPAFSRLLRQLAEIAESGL

`CC1=C(C#N)[C@@H](c2ccc3[nH]nc(C)c3c2)C(C#N)=C(c2ccc(Cl)cc2)N1` has a remaining binding of 97.2% (cell-free assay; competition with immobilised ligand; 1 µM).
The remaining activity of `O=C(Nc1cnn(-c2csc(C(=O)NC3COC3)c2)c1)Nc1ccccc1Cl` is reported as 107% (enzyme activity; inhibitor; 5 µM).
`Nc1ncnc2occ(-c3ccc(NC(=O)Nc4cc(C(F)(F)F)ccc4F)cc3)c12` has a remaining signal of 12% (cell-free assay; 20 µM).
`CCN(CC)CCNC(=O)c1c(C)[nH]c(/C=C2\C(=O)Nc3ccc(Cl)cc32)c1C` has a remaining activity of 30% (enzyme activity; inhibitor; 0.5 µM).
`CCN(CC)CCNC(=O)c1c(C)[nH]c(/C=C2\C(=O)Nc3ccc(F)cc32)c1C` has an inhibition of 93% (enzyme activity; inhibitor; 10 µM).
With `CN(C)C1CCN(CC#Cc2nn(C3CCCC3)c3nc(NCc4ccccc4)ncc23)C1` (stereo not shown) the inhibition was 15% (enzyme activity; inhibitor; FRET; 10 µM).
For `COc1cc(Cl)c(C(=O)N[C@@H](CN[C@H]2CC[C@@H](N)CC2)Cc2ccc(C#N)cc2)cc1-c1ccc(CN[C@H](C)c2ccc(C)cc2)o1`, the remaining activity was 104% (enzyme activity; inhibitor; 1 µM).
The remaining binding of `CC(=O)N1CCC(c2ccc(C(=O)NC(=N)N)cc2C(F)(F)F)CC1` is reported as 100% (cell-free assay; competition with immobilised ligand; 1 µM).
`CC(C)(C)c1nc(-c2cccc(NS(=O)(=O)c3c(F)cccc3F)c2F)c(-c2ccnc(N)n2)s1` gave a remaining activity of 109% (enzyme activity; inhibitor; radiometric; 1 µM).
For `CC/C(=N\NC(=O)NCc1cccc(O)c1)c1ccc(O)c(C)c1O`, the inhibition was 3.3% (enzyme activity; inhibitor; 0.1 µM).
`c1cnn2ncc(-c3ccnc(N4CCC45COC5)n3)c2c1` has a remaining binding of 100% (binding; 1 µM).
`N#CCCc1ccc2c(c1)-c1[nH]c3ccc([N+](=O)[O-])cc3c1CC(=O)N2` gave a remaining signal of 99.9% (cell-free assay; 0.5 µM).
With `CCCS(=O)(=O)Nc1ccc(F)c(C(=O)c2c[nH]c3ncc(-c4ccc(Cl)cc4)cc23)c1F` the inhibition was less than 10% (enzyme activity; inhibitor; 1 µM).
The remaining binding of `CC(C)CC(=O)N1CCc2nc(-c3ccc(Br)cc3)nc(N(C)Cc3ccccc3)c2C1` is reported as 100% (cell-free assay; competition with immobilised ligand; 0.1 µM).
With `Cc1ccc(C(=O)Nc2ccc(CN3CCN(C)CC3)c(C(F)(F)F)c2)cc1C#Cc1cnc2cccnn12` the remaining activity was 82% (enzyme activity; 23.5 nM).
The remaining signal of `COc1cc2c(Nc3ccc(Br)cc3F)ncnc2cc1OCC1CCN(C)CC1` is reported as 101% (cell-free assay; 0.5 µM).
For `CNCc1ccccc1-c1csc([C@H](C)Nc2nc(C)nc3cc(OC)c(OC)cc23)c1`, the remaining binding was 100% (cell-free assay; competition with immobilised ligand; 1 µM).
For `COc1cc2nccc(Oc3ccc(NC(=S)NC(=O)c4ccccc4C)cc3)c2cc1OC`, the remaining activity was 80.6% (enzyme activity; inhibitor; 0.5 µM).
The remaining binding of `CO[C@@H](C)c1c(Nc2ccc([C@H](N(C)C(=O)C3CCS(=O)(=O)CC3)C(F)(F)F)cc2)cnc2cc(Cl)nn12` is reported as 88% (cell-free assay; competition with immobilised ligand; 1 µM).
